Measured values published in ChEMBL document CHEMBL4002589, “Tri- and Tetrasubstituted Pyridinylimidazoles as Covalent Inhibitors of c-Jun N-Terminal Kinase 3” (J Med Chem, 2017).
Activity calls are given as the source filed them. The rule behind the calls is not given here.

Tests used:
[1] = biological target: Mitogen-activated protein kinase 10 (Homo sapiens, UniProt P53779); assay: Inhibition of recombinant 6x-His-tagged JNK3 (39 to 402 residues) (unknown origin) expressed in Escherichia coli BL21(DE3) assessed as reduction in ATF2 phosphorylation measured after 50 mins by ELISA
Sequence of Mitogen-activated protein kinase 10 (P53779 whole entry, the tested form may be a part): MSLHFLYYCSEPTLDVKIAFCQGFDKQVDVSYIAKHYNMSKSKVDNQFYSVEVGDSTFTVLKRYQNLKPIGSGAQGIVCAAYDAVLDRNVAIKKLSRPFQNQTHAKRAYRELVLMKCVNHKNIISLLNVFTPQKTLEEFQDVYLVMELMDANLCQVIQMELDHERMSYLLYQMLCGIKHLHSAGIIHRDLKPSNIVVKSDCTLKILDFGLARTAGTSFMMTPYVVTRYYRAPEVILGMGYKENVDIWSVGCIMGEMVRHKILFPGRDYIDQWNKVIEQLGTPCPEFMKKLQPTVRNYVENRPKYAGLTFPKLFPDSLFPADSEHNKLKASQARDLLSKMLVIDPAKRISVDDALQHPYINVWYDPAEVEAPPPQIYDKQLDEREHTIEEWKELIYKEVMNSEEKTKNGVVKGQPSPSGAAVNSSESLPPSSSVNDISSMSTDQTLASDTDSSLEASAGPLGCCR

[2] = biological target: Mitogen-activated protein kinase 14 (Homo sapiens, UniProt Q16539); assay: Inhibition of GST-His tagged human p38alpha expressed in Escherichia coli assessed as reduction in ATF2 phosphorylation measured after 60 mins by ELISA
Sequence of Mitogen-activated protein kinase 14 (Q16539 whole entry): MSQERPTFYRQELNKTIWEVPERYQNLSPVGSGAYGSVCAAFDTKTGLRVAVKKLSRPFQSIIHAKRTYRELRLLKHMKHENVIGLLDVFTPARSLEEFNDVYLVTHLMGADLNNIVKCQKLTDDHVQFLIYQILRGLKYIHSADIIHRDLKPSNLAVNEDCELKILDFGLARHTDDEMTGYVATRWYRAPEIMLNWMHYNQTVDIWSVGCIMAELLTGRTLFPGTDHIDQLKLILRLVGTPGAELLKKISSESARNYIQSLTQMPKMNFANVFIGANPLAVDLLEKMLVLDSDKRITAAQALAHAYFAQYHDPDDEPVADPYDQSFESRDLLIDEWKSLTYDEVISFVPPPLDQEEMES
Outline: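 ELISA kinase assays run in parallel for JNK3 and p38α, with 60 min incubation. IC50 values are the mean of three experiments.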

[3] = biological target: Casein kinase I isoform delta (Homo sapiens) (UniProt P48730); assay: Inhibition of CK1 delta (unknown origin) assessed as residual activity at 1 uM relative to control
Sequence of Casein kinase I isoform delta (Homo sapiens) (P48730 whole entry, looked up, canonical isoform): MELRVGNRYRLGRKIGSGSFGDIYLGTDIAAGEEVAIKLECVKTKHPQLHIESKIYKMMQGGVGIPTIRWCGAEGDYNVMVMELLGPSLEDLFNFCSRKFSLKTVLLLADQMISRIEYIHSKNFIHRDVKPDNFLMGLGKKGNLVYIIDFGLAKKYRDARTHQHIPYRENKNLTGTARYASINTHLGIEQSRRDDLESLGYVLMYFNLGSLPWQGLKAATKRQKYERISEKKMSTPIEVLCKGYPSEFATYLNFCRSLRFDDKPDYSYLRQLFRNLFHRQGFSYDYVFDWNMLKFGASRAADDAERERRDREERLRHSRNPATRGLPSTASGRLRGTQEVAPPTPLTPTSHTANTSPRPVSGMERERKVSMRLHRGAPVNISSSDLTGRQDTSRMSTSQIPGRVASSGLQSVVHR
Outline: (§1)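 Each inhibitor is tested at a single concentration, 1 µM or 0.5 µM depending on the compound. Results are reported as residual kinase activity.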

[4] = biological target: Casein kinase I isoform gamma-3 (Homo sapiens) (UniProt Q9Y6M4); assay: Inhibition of CK1 gamma3 (unknown origin) assessed as residual activity at 1 uM relative to control; outline: as §1
Sequence of Casein kinase I isoform gamma-3 (Homo sapiens) (Q9Y6M4 whole entry, looked up, canonical isoform): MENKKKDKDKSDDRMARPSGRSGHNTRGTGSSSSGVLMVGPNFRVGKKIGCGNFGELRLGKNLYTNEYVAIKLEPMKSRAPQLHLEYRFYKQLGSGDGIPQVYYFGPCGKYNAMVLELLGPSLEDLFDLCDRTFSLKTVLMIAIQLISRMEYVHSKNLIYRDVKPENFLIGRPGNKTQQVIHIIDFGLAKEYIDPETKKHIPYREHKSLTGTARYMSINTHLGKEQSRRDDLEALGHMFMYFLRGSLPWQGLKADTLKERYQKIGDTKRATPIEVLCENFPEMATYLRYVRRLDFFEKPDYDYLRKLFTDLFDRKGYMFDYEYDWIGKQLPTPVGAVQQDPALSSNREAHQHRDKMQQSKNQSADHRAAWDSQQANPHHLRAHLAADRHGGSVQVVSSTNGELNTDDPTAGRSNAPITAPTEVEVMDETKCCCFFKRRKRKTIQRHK

[5] = biological target: Mitogen-activated protein kinase kinase kinase 10 (Homo sapiens) (UniProt Q02779); assay: Inhibition of MAP3K10 (unknown origin) assessed as residual activity at 1 uM relative to control; outline: as §1
Sequence of Mitogen-activated protein kinase kinase kinase 10 (Homo sapiens) (Q02779 whole entry, looked up, the tested form may be a part): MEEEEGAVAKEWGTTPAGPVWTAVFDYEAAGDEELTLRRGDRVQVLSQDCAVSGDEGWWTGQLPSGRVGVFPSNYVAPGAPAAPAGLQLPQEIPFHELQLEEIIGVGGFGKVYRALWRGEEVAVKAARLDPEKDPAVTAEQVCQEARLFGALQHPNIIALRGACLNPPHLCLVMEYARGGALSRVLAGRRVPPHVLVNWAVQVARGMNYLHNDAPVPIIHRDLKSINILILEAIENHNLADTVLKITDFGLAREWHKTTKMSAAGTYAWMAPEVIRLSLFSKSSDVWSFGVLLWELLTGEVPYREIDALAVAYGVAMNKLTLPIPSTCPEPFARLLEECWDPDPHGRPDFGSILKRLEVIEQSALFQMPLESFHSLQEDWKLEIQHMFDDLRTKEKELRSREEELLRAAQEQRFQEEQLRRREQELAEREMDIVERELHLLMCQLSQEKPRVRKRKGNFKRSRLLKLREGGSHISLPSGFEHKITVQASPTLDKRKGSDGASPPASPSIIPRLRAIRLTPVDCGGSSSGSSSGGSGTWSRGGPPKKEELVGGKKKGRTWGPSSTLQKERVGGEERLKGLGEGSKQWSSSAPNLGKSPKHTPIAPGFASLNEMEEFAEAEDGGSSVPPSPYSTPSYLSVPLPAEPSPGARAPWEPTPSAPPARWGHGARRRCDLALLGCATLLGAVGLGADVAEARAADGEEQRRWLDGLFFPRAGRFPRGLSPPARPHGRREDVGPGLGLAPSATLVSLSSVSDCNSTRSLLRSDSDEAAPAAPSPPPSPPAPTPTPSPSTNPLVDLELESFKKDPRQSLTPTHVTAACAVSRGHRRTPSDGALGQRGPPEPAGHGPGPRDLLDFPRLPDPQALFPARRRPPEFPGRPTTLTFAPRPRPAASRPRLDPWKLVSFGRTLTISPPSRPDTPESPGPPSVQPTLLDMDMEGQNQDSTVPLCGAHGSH

[6] = biological target: T1, Serine/threonine-protein kinase D3 (Homo sapiens) (UniProt O94806); assay: Inhibition of human PKC-nu (3 to 890 residues) expressed in Sf9 cells assessed as residual activity at 1 uM relative to control; outline: as §1
T1 sequence (whole entry): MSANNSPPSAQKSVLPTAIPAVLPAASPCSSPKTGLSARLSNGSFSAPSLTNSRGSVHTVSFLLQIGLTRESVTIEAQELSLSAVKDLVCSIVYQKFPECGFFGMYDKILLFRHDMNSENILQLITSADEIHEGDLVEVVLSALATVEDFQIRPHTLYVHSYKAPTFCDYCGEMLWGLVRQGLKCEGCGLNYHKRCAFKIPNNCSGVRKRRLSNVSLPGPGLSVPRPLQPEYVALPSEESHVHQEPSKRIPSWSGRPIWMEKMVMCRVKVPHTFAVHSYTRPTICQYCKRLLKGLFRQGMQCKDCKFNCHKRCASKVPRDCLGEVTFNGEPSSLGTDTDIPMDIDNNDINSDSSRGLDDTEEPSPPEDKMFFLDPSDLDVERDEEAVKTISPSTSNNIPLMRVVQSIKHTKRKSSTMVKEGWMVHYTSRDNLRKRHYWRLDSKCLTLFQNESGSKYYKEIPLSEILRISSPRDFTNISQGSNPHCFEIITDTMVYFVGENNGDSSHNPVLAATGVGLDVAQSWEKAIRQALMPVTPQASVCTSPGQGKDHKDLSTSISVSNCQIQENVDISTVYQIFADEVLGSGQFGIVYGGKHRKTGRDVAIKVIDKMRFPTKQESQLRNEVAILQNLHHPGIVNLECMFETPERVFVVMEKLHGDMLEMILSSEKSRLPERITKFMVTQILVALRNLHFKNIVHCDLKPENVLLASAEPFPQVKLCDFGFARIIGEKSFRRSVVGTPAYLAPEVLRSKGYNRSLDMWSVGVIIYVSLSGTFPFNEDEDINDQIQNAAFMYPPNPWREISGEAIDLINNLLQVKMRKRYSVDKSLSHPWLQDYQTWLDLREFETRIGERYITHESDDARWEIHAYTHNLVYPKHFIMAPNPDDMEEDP

[7] = biological target: T2, Serine/threonine-protein kinase TAO2 (Homo sapiens) (UniProt Q9UL54); assay: Inhibition of TAOK2 (unknown origin) assessed as residual activity at 1 uM relative to control; outline: as §1
T2 sequence (whole entry): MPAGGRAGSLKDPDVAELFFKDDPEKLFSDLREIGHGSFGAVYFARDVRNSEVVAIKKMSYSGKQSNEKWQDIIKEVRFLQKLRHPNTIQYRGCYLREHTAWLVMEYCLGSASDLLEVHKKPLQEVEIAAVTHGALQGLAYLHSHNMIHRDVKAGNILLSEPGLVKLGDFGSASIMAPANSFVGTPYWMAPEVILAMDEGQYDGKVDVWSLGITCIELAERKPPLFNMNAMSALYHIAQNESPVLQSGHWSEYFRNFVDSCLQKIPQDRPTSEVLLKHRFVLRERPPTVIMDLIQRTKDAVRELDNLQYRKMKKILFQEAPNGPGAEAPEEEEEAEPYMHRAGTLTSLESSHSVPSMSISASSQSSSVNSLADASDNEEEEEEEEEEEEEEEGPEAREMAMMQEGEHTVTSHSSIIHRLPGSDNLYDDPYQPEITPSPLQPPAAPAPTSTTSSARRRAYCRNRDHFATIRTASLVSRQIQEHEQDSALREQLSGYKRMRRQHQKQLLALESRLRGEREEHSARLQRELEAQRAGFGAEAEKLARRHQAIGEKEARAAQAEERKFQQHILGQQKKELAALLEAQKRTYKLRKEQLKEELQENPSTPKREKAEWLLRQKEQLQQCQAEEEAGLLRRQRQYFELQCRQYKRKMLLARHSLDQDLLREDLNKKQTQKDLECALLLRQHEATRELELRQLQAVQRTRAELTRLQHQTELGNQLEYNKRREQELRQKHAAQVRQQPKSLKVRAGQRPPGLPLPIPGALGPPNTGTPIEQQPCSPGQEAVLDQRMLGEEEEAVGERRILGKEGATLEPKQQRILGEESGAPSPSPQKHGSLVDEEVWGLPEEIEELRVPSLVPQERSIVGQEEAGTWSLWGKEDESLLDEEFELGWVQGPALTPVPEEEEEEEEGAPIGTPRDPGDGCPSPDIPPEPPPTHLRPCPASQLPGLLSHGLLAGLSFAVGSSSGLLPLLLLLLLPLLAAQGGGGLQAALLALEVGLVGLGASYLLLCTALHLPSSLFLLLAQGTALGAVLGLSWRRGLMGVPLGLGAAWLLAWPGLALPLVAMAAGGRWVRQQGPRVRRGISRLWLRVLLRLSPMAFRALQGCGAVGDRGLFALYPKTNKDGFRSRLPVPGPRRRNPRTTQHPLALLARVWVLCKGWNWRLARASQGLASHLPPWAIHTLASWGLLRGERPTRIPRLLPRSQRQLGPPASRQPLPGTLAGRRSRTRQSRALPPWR

[8] = biological target: Serine/threonine-protein kinase 16 (Homo sapiens) (UniProt O75716); assay: Inhibition of full length human GST-tagged TSF1 expressed in Sf9 cells assessed as residual activity at 1 uM relative to control; outline: as §1
Sequence of Serine/threonine-protein kinase 16 (Homo sapiens) (O75716 whole entry): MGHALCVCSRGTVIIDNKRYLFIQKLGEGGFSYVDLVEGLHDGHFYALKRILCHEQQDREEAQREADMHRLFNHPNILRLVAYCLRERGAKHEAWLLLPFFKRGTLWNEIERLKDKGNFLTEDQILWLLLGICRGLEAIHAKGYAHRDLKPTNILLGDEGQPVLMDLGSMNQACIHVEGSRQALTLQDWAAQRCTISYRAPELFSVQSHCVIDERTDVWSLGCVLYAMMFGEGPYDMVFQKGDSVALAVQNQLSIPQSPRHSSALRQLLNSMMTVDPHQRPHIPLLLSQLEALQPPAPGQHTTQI

[9] = test system: Mitogen-activated protein kinase 10 (Homo sapiens), P53779 [C154A]; assay: Covalent binding affinity to JNK3 C154A mutant (unknown origin) at 5 molar excess after 1 hr by LC-muESI-QTOF mass spectrometry
Sequence of Mitogen-activated protein kinase 10 (Homo sapiens), P53779 [C154A] (P53779 whole entry C154A): as the sequence (P53779 whole entry, the tested form may be a part) above, with C154A counted along it
Outline: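 Intact-protein mass spectrometry with a JNK3 mutant carrying Cys-154→Ala. Inhibitor is incubated with the protein. Unbound and reversibly bound ligand are removed by chromatography and by a high declustering potential before ionization. The protein is then analysed by LC-µESI-QTOF to look for a mass shift from a covalent adduct.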

IC50 [1]: 2 nM
IC50 [2]: 1950 nM
Activity [3]: 10 to 29%
Activity [4]: 10 to 29%
Activity [5]: 10 to 29%
Activity [6]: 10 to 29%
Activity [7]: 10 to 29%
Activity [8]: 10 to 29%
SMILES: C=CC(=O)Nc1cccc(C(=O)Nc2ccc(Nc3cc(-c4[nH]c(SC)nc4C)ccn3)cc2)c1
Activity [9]: inactive
